Shown are actives, neighbours in structure and some others; about 2.1% of the full set was active somewhere.
AF4-AF9 inh = inhibitors of AF4 peptide binding to AF9, primary screen, biochemical, AlphaScreen, biotin-AF4 peptide, FLAG-AF9, single point; Protein AF-9 (Homo sapiens), P42568; hit rate 0.47% among 350,000; AID 651704, 2012; inhibition, % at 10 µM;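 active = every replicate reaching a set inhibition limit, whatever the replicate mean, cut at about 25% in these data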;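 also: 0% = plate neutral control median and 100% = total signal loss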
FGF22 binding = binders of human FGF22 protein, primary screen, FGF22 synaptogenesis inhibitor project, biophysical, thermal shift, single point | AID 651658, 2012 | recombinant FGF22 thermal shift, SYPRO orange fluorescence; percent of sucrose octasulfate shift, DMSO zero | activity (Tm shift, normalised), % at 9.99 µM | Fibroblast growth factor 22 (Homo sapiens), Q9HCT0 | hit rate 1.5% among 340,000;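 active = mean Tm shift, scaled 0 neutral to 100 positive control, at about 1.3% or above, every replicate too, limit read from the data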
Target sequence (Q9HCT0 whole entry, looked up): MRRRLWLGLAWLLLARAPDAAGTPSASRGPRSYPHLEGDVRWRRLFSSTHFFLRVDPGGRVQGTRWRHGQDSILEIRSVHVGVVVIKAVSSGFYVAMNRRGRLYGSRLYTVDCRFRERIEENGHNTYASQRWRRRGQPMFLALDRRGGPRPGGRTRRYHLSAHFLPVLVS
ERp5 inh = inhibitors of ERp5-driven insulin aggregation, primary screen, biochemical, turbidity, absorbance 650 nm, single point; hit rate 0.05% among 350,000; 90 min; Protein disulfide-isomerase A6 (Homo sapiens), Q15084; inhibition, % at 9.99 µM;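 active = mean replicate inhibition above about 25%, with every replicate also reaching it, limit read from the data, passing the limit was not always enough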
Target sequence (Q15084 whole entry, looked up): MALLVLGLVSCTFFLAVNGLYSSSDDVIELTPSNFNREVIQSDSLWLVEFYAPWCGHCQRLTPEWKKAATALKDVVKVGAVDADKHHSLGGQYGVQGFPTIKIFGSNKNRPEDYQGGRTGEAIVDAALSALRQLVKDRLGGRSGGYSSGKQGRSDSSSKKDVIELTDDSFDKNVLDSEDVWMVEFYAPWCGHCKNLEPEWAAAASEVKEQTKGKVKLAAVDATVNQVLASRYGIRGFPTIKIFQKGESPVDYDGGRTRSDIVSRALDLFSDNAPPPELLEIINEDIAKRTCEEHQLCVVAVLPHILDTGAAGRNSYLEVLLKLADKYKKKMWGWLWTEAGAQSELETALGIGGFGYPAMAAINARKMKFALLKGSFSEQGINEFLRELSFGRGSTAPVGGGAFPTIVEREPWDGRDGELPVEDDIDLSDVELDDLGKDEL
ARNT-TACC3 inh = disruptors of ARNT/TACC3 protein interaction, primary screen, biochemical, AlphaScreen, single concentration | Transforming acidic coiled-coil-containing protein 3 (Homo sapiens), Q9Y6A5 | AlphaScreen His-ARNT PAS-B/GST-TACC3 binding, luminescence; TACC3 fragment carries E629A point mutation | inhibition, % at 9.99 µM | hit rate 0.66% among 390,000 | AID 623870, 2012;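 active = mean inhibition of replicates at least 50% and at least half of replicates each reaching 50%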;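 also: 0% = complete ARNT plus TACC3 wells and 100% = ARNT alone without TACC3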
PDI inh = inhibitors of human PDI, primary screen, biochemical, turbidity, single point, plate reader. PDI insulin aggregation turbidity, A650, 90 min. inhibition, % at 10 µM. hit rate 0.052% among 350,000;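 active = mean inhibition across replicates of 30% or more, whatever share of single replicates reach that level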
FN deposit inh = inhibitors of fibronectin matrix deposition, primary screen, AH1F cells, Alexa488-fibronectin fluorescence, plate reader; AH1F fibroblasts, overnight; inhibition, % at 12.6 µM; hit rate 0.086% among 350,000;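 active = mean inhibition across replicates of 30% or more, regardless of how many single replicates reach that level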;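 also: positive control wells lacked labelled fibronectin entirely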
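material = AH1F fibroblast monolayer depositing Alexa488-labelled fibronectin into matrix | amount = 10000 AH1F cells/well | buffer or medium = DMEM plus 2% serum, read in PBS | incubation = 1 h cell adhesion before compound, then overnight fibronectin incubation | detection = fluorescence at 485 nm excitation, 525 nm emission | evaluation = percent inhibition as loss of matrix-bound fibronectin fluorescence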
Active calls of the source: *; ? = inconclusive; · = no result given.

SMILES	AF4-AF9 inh	FGF22 binding	ERp5 inh	ARNT-TACC3 inh	PDI inh	FN deposit inh
CC(C)(C)c1ccccc1OCCCCCn1ccnc1	7	44*	0	-21	2	-19
CC(=O)Nc1nnc(-c2ccc(Cl)s2)o1	45*	0	-1	14	-5	-2
COc1ccc2c3c(n(C)c2c1)[C@@H](CO)NCC31CCN(Cc2cc(F)ccc2F)CC1	32*	·	0	·	·	0
CCCN(C)C[C@H]1Oc2cc(-c3cccnc3)ccc2S(=O)(=O)N([C@H](C)CO)C[C@H]1C	0	0	3	-6	·	·
CC(=O)Oc1ccc2oc(=O)c3c(c2c1)CCCN3C(=O)CN1CCOCC1	-1	43*	11	2	-2	7
CCCN1CCC2(CC1)CN(Cc1ccc3c(c1)OCO3)[C@H](CO)c1[nH]c3cc(OC)ccc3c12	30*	0	-7	·	·	8
COC1=C(Nc2ccc(C)cc2)C(=O)c2ccccc2C1=O	37*	0	3	51*	1	1
Cc1nc(N)sc1-c1csc(Nc2cccc(C(=O)O)c2)n1	6	0	-5	52*	2	7
c1ccc(-n2cc(CN3CCCC3)c(-c3ccc4c(c3)OCO4)n2)cc1	6	43*	6	-2	7	-4
COc1ccc(N=Nc2cc(OC)c(N)cc2OC)cc1	32*	-1	-13	19	5	0
O=C1c2ccccc2C(=O)c2c(Nc3ccc(CCO)cc3)ccc(O)c21	50*	0	3	-19	-3	-1
Cc1cccc(NC(=S)NC(=O)/C=C/c2ccco2)c1	7	1.4*	0	·	7	11
CC(C)CC#Cc1ccc2c(c1)O[C@@H](CN(C)Cc1ccccn1)[C@@H](C)CN([C@H](C)CO)S2(=O)=O	6	0	-5	-12	·	2
COc1ccccc1NS(=O)(=O)c1cccc(C(=O)N/N=C/c2ccc(OCC(=O)O)cc2)c1	2	1	3	-2	5	7
Cc1[nH]n(-c2ccccc2)c(=O)c1C(C[N+](=O)[O-])c1ccc(F)cc1 (stereo not given)	·	·	·	23	1	2
C[C@@H]1CN([C@H](C)CO)C(=O)c2cc(N(C)C)ccc2O[C@H]1CN(C)Cc1ccccc1	-4	0	-3	-9	·	·
COC(=O)c1ccc(NC(=O)CSc2nn3c(=O)c(C)nnc3s2)cc1	-2	0	10	60*	6	-3
COc1ccc(/C=N/NC(=O)c2sc(C)nc2C)cc1	1	43*	0	4	4	-2
CCCC(=O)Nc1ccc2c(c1)C(=O)N(C)C[C@@H](OC)[C@H](C)CN(Cc1nccs1)[C@H](C)CO2	-3	0	13	-9	·	-20
COC(=O)Cc1[nH]n(-c2nc3ccccc3s2)c(=O)c1C(C)=Nc1ccc(Cl)cc1	-31	0	-4	3	8	-2
O=C(NCc1ccccc1)c1ccc(/C=N/O)nc1	·	·	·	7	2	0
COC(=O)[C@H]1[C@H](CO)[C@H]2Cn3c(ccc(/C=C/c4ccccc4)c3=O)[C@H]2N1C(=O)CC1CC1	0	·	·	·	·	·
NNC(=O)c1sccc1OCc1cccc(C(F)(F)F)c1	0	0	?	-4	-2	-13
O=C(C[n+]1ccccc1)N/N=C/c1ccccc1Cl	-2	0	-11	-7	-13	-1
N#Cc1ccc(-c2ccc([C@@H]3[C@H](CO)N4C(=O)CNC[C@@H]34)cc2)cc1	1	0	4	·	·	-1
SMILES	AF4-AF9 inh	FGF22 binding	ERp5 inh	ARNT-TACC3 inh	PDI inh	FN deposit inh
Cc1ccc(S(=O)(=O)N[C@@H]2CC[C@@H](CCn3cc(-c4cccc(F)c4)nn3)O[C@@H]2CO)cc1	2	0	-1	4	·	3
CSc1ccccc1NC(=O)COC(=O)c1c[nH]c(=O)[nH]c1=O	-5	0	-14	1	7	1
COc1ccc(-c2ccc3c(c2)[C@@H]2[C@@H](CCN2C(=O)C2CCCC2)[C@H](CO)N3C)cc1	35*	·	0	·	·	-13
O=C(Nc1cccc(F)c1)N1C[C@@H]2[C@H](c3ccccc31)[C@H](CO)N2C(=O)C1CCOCC1	-2	0	-2	-12	·	·
O=C(N[C@H]1CC[C@H](CCNC(=O)C2CCCCC2)O[C@@H]1CO)c1ccncc1	4	0	5	-9	·	-1
COc1ccc(CSc2cccc3cccnc23)cc1[N+](=O)[O-]	4	1	-3	45*	-4	-2
Cc1cc(NS(=O)(=O)c2ccc(NS(=O)(=O)c3ccc(CC(C)C)cc3)cc2)nc(C)n1	-2	1	-2	3	-2	-4
CNC[C@H]1Oc2ccc(NC(=O)Nc3ccc(OC)cc3)cc2CC(=O)N([C@H](C)CO)C[C@@H]1C	1	0	-2	5	·	·
Cc1cc2nc3ccc(=[N+](C)C)cc-3sc2cc1N	·	·	·	38	-22	·
CC(=O)C(Cc1ccccc1)(Cc1ccccc1)C(C)=O	5	1	1	-2	11	-3
CCOc1cc(CNc2cccc3[nH]c(C)nc23)ccc1OC	30*	0	4	5	1	8
CC(=O)N1CCCc2cc(S(=O)(=O)N3CCCC(C(=O)NCc4ccccc4Cl)C3)ccc21 (stereo not given)	32*	0	0	-5	-9	-4
OC(c1ccc(F)cc1)c1ncc(-c2cccc3ccccc23)[nH]1 (stereo not given)	11	0	-1	·	12	11
CCN(c1ccc(NC(=O)COC(=O)c2ccc(C)s2)cc1)C(C)C	21	43*	4	14	7	12
C[C@@H]1CN([C@@H](C)CO)C(=O)Cc2cc(NC(=O)CCCN(C)C)ccc2O[C@H]1CN(C)Cc1ccc(Oc2ccccc2)cc1	39*	-1	-1	18	·	·
Cc1ccc(NC(=O)c2sc(=S)n(-c3cc(C)ccc3F)c2N)cc1	-1	43*	1	-2	-1	-7
O=C1C(Cl)=C(NCCc2ccccc2)C(=O)c2ccccc21	-5	0	-1	41	-8	22
